Assay outcomes from PubChem.
Scp1 inh = blocks human Scp-1 phosphatase activity; Q9GZU7; Recombinant Scp1, phosphopeptide, malachite green phosphate absorbance; inhibition, % at 20 µM; 0.88% of 340,000 active; AID 493091;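 active means inhibition above about 50% at 20 µM, limit read from the data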
Target sequence (Q9GZU7 76-261 limits assumed): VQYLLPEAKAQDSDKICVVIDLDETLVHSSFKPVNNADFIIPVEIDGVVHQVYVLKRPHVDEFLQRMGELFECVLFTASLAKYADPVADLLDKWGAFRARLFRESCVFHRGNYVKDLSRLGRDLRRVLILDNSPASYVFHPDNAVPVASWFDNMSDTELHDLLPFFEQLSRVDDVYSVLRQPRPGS
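Times: enzyme reaction 45 min at room temperature, colour 5 min, stabilisation 30 min. Material: SCP-1 catalytic fragment, aa 76-261. Medium: Acidic Tris acetate buffer with magnesium and detergent. Signal: colorimetric free-phosphate detection, absorbance 630 nm. Read-out basis: % inhibition of SCP-1 phosphate liberation. Reagent: Phosphorylated 17-residue peptide substrate.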
SUMO1-SIM PPI = modulators of human SUMO1-mediated protein-protein interactions. P63165. AID 602429. inhibition, % at 20 µM. 0.33% of 360,000 active. SUMO1 binding to a labelled peptide, TR-FRET, 1 h; in the data active means inhibition above about 37%
Target sequence (P63165 whole entry, looked up): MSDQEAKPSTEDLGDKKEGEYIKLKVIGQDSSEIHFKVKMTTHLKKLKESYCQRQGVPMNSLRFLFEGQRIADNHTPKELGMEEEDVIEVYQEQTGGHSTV
STEP block = blocks human striatal-enriched tyrosine phosphatase. recombinant STEP, OMFP fluorogenic substrate, fluorescence. inhibition, % at 20 µM. 0.25% of 360,000 active. AID 588621;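 active means inhibition at 20 µM, scaled per plate between control wells, above about 37%, limit read from the data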
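material = STEP tyrosine phosphatase | reagent = fluorogenic phosphatase substrate OMFP at 25 µM final | doses = single compound dose of 20 µM, 1% DMSO final | schedule = 20 min reaction, room temperature, in the dark | measured by = fluorescence, 480/540 nm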
F508del corr = CFTR F508del correction in bronchial cells | CFBE cells, YFP halide quenching; stimulated with forskolin plus potentiator P3; % fluorescence drop versus neutral controls | AID 720511 | 0.36% of 350,000 active | activity (quench increase), % at 7.58 µM;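 active means mean added fluorescence quench of at least 8% versus neutral control, with both replicates also reaching 8%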;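 further: cells transiently co-express mutant CFTR-F508del with the halide-sensitive YFP; corrector assay measuring rescue of mutant channel to the surface after 24 h compound exposure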
LMPTP block = blocks human LMPTP phosphatase. P24666. recombinant LMPTP-A, OMFP fluorogenic substrate, fluorescence intensity. inhibition, % at 20 µM. 0.22% of 360,000 active. AID 651560;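 active means compounds that cut the enzyme signal by at least half of the control window in the single-dose screen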
Target sequence (P24666 whole entry, looked up): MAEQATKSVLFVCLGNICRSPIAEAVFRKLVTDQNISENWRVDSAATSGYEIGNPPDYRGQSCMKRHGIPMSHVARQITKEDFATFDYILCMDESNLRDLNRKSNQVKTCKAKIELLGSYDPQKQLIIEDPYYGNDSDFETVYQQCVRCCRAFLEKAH
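Assay system: LMPTP-A enzyme. Input: 0.625 nM LMPTP-A final. Probe or stimulus: 400 µM OMFP. Compound dosing: single 20 µM dose. Schedule: 50 min dark incubation at room temperature. Detection: fluorescence intensity of OMFP turnover product. Read-out: percent inhibition versus substrate-only and uninhibited controls. Benchmarks: no-enzyme low control, uninhibited high control.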
DNMT1 inh = inhibitors of human DNMT1; P26358; DNMT1 molecular beacon, Hinp1I cleavage, fluorescence; inhibition (reported as % activation of signal), % at 10 µM; 0.83% of 360,000 active; in the data active means inhibition above about 50%
DNMT1 inh conf = DNMT1 inhibition confirmation, single concentration; shares compounds with DNMT1 inh; DNMT1 molecular beacon HinP1I cleavage, fluorescence; inhibition, % at 10 µM; 8% of 2,300 active; AID 602385;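 active means average inhibition of at least 30% in the single-concentration confirmation test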
DNMT1 interf = shows spectral interference in the DNMT1 beacon assay; AID 602387; 1% of 2,300 active; DNMT1 molecular beacon spectral interference counterscreen, fluorescence 485/520; shares compounds with DNMT1 inh; activation (fluorescence interference), % at 10 µM;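 active means activation of at least 30% at 10 µM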;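 further: DNMT1 catalytic domain with a HinP1I cleavage step and a FAM/dabcyl DNA beacon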
A number is an active result; n = inactive; x = not tested or not shown. The list is not random: actives were taken first. Their share in the collection is about 1.6%.

SMILES	Scp1 inh	SUMO1-SIM PPI	STEP block	F508del corr	LMPTP block	DNMT1 inh	DNMT1 inh conf	DNMT1 interf
CCOC(=O)c1cc(-c2ccc([N+](=O)[O-])cc2)nc2c1c(=O)[nH]c(=O)n2Cc1ccccc1	n	n	n	n	n	86.0	n	n
C[C@@H]1CN([C@@H](C)CO)S(=O)(=O)c2ccc(Br)cc2O[C@@H]1CN(C)CC1CC1	x	x	x	n	x	x	x	x
Cc1ccc(NC(=S)N2CCN(Cc3ccccc3)CC2)cc1	n	n	n	n	n	n	x	x
CC(=O)Nc1cccc(NC(=O)C2CCCO2)c1 (stereo not drawn)	x	n	n	n	n	n	x	x
CC1(C(=O)NS(=O)(=O)C2CC2)CCCN(C(=O)c2cccc(Cl)c2)C1 (stereo not drawn)	x	n	n	n	n	65	n	n
O=C(NCCCC1CCCC1)C1CCC(=O)N(Cc2cccc(C(F)(F)F)c2)C1 (stereo not drawn)	n	n	n	n	n	n	x	x
Cc1ccccc1-c1ccc(=O)n(CC(=O)Nc2ccc(-n3cnnn3)cc2)n1	n	n	n	n	n	90.0	n	n
COc1ccc(NS(=O)(=O)c2cccc(C(=O)N/N=C/c3ccccc3OC)c2)cc1	n	n	n	n	n	n	x	x
O=C(CN1C(=O)/C(=C\c2ccc(F)cc2)Oc2ccccc21)NCc1ccco1	n	n	n	x	n	52	n	n
Nc1nc(SCC(=O)NC2CCCCC2)n[nH]1	n	n	n	n	n	n	x	x
CCCNC(=O)Nc1ccc2c(c1)OC[C@H](C)N(CCC)C[C@H](C)[C@@H](OC)CN(C)C2=O	x	x	x	n	x	x	x	x
Cc1ccc(C(=O)Nc2ccc(S(=O)(=O)N3CCN(C)CC3)cc2)cc1	n	n	n	x	n	67	n	n
CO[C@@H]1CN(C)C(=O)c2ccc(NC(=O)C3CC3)cc2OC[C@@H](C)N(CC2CC2)C[C@@H]1C	x	x	x	n	x	x	x	x
COc1cc(NS(=O)(=O)c2ccc(NC(=S)NC(C)=O)cc2)nc(OC)n1	n	n	n	n	n	54	n	n
C[C@@H]1CCCCO[C@@H](CN(C)Cc2ccc(C(=O)O)cc2)[C@@H](C)CN([C@@H](C)CO)C(=O)c2cc(NS(=O)(=O)c3ccc(F)cc3)ccc2O1	x	x	x	n	x	x	x	x
CN(C)c1ccc2c(c1)[C@@H]1C[C@H](CC(=O)NCc3ccc(Oc4ccccc4)cc3)O[C@@H](CO)[C@@H]1O2	x	x	x	n	x	x	x	x
COc1ccc(CCNC(=O)c2ccc(OCc3c(C)noc3C)cc2)cc1OC	n	n	n	n	n	54	n	n
O=C(COC(=O)/C=C/c1ccccc1[N+](=O)[O-])NC1CC1	n	n	n	n	n	50.2	n	n
CC(=O)Nc1ccc(S(=O)(=O)NCC(CCC(=O)O)C(F)(F)F)cc1 (stereo not drawn)	n	n	n	n	n	59.9	n	n
CNc1cccccc1=S	n	n	n	x	58	85	n	n
CCCN1C[C@@H](C)[C@@H](OC)CN(C)C(=O)c2ccc(NC(=O)Nc3cccc(F)c3)cc2OC[C@H]1C	x	x	x	n	x	x	x	x
CCCNC(=O)N1C[C@H](C)[C@@H](OC)CN(C)C(=O)c2ccc(NC(=O)C3CCC3)cc2OC[C@@H]1C	x	x	x	n	x	x	x	x
O=C1CN(c2nc(-c3ccccc3)c3ccccc3n2)c2ccccc2N1	n	n	n	x	n	60.6	n	n
O=[N+]([O-])c1ccc(F)cc1OCc1cccc(S(=O)(=O)N2CCOCC2)c1	n	n	n	n	n	82	n	n
C[C@H](CO)N1C[C@H](C)[C@H](CN(C)C(=O)Nc2ccccc2)Oc2ncc(/C=C/c3ccccc3)cc2C1=O	x	x	x	n	x	x	x	x
COCC(=O)N(C)C[C@H]1Oc2ncc(-c3ccc(C#N)cc3)cc2C(=O)N([C@@H](C)CO)C[C@H]1C	x	x	x	n	x	x	x	x
COc1cc(CN2CC3(CN(C(C)=O)C3)c3c([nH]c4cc(OC)ccc34)[C@H]2CO)cc(OC)c1	x	x	x	n	x	x	x	x
Cn1ccsc1=NC(=O)c1ccc([N+](=O)[O-])o1	65	n	n	n	n	59	n	n
